Test results as given in ChEMBL document CHEMBL4261522, “Discovery of potential antifungal triazoles: design, synthesis, biological evaluation, and preliminary antifungal mechanism exploration” (Medchemcomm, 2017).
In brackets after ≈: the same amount, converted by molar mass. Activity calls are given as the source filed them. The calls are words filed in the database; no cut-off is given here.

Tests used:
Cyberlindnera jadinii [1] = experiment: Antifungal activity against Candida utilis by two-fold serial dilution method; format: functional; conditions: Williopsis jadinii
In short: (§1)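 MIC by standard two-fold serial dilution in 96-well microplates following NCCLS guidelines. Strains were supplied by Southwest University School of Pharmaceutical Sciences and Third Military Medical University College of Pharmacy.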

Saccharomyces cerevisiae [2] = experiment: Antifungal activity against Saccharomyces cerevisiae by two-fold serial dilution method; format: functional; in short: as §1
Kregervanrija fluxuum [3] = experiment: Antifungal activity against Candida mycoderma by two-fold serial dilution method; format: functional; in short: as §1
Aspergillus flavus [4] = experiment: Antifungal activity against Aspergillus flavus by two-fold serial dilution method; format: functional; in short: as §1
Candida albicans = experiment: Antifungal activity against Candida albicans by two-fold serial dilution method; format: functional; in short: as §1
Aspergillus flavus [5] = experiment: Potency index, ratio of miconazole MIC to compound MIC for Aspergillus flavus by two-fold serial dilution method; format: functional
Aspergillus flavus [6] = experiment: Potency index, ratio of fluconazole MIC to compound MIC for Aspergillus flavus by two-fold serial dilution method; format: functional
Cyberlindnera jadinii [7] = experiment: Potency index, ratio of miconazole MIC to compound MIC for Candida utilis by two-fold serial dilution method; format: functional
Kregervanrija fluxuum [8] = experiment: Potency index, ratio of miconazole MIC to compound MIC for Candida mycoderma; format: functional
Saccharomyces cerevisiae [9] = experiment: Potency index, ratio of miconazole MIC to compound MIC for Saccharomyces cerevisiae; format: functional
Calf thymus DNA [10] = experiment: Inhibition of neural red dye binding to calf thymus DNA by UV absorption spectral analysis; format: nucleic-acid assay; conditions: Bos taurus
Calf thymus DNA [11] = experiment: Binding affinity to calf thymus DNA by UV absorption spectral analysis; format: nucleic-acid assay; conditions: Bos taurus
Calf thymus DNA [12] = experiment: Binding affinity to calf thymus DNA assessed as hypochromic effect between compound and DNA by UV absorption spectral analysis; format: nucleic-acid assay; conditions: Bos taurus
In short: (§2)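 UV absorption of the compound–DNA complex compared with the summed absorbance of free DNA and free compound. A measured value below the sum was read as hypochromism and one above it as hyperchromism.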

Calf thymus DNA [13] = experiment: Binding affinity to calf thymus DNA assessed as iodide quenching by measuring Stern-Volmer quenching constant by fluorescence spectral analysis (reference value: 11.6 +/- 0.067 L/mol); format: nucleic-acid assay; conditions: Bos taurus
In short: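 Fluorescence titration with KI as quencher, 0–12 × 10–3 mol L–1 in 2 × 10–3 mol L–1 steps. Compound at 1.0 × 10–5 mol L–1, alone or with DNA at 2.0 × 10–5 mol L–1. Run at 298 K with excitation at 290 nm. Quenching constant taken from a Stern–Volmer plot of F0/F against KI.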

Calf thymus DNA [14] = experiment: Binding affinity to calf thymus DNA assessed as hyperchromic effect between compound and DNA by UV absorption spectral analysis; format: nucleic-acid assay; conditions: Bos taurus; in short: as §2

SMILES | MIC (Cyberlindnera jadinii [1]) | MIC (Saccharomyces cerevisiae [2]) | MIC (Kregervanrija fluxuum [3]) | MIC (Aspergillus flavus [4]) | MIC (Candida albicans) | Ratio (Aspergillus flavus [5]) | Ratio (Aspergillus flavus [6]) | Ratio (Cyberlindnera jadinii [7]) | Ratio (Kregervanrija fluxuum [8]) | Ratio (Saccharomyces cerevisiae [9]) | inhibition (Calf thymus DNA [10]) | Activity (Calf thymus DNA [11]) | K (Calf thymus DNA [11]) | Activity (Calf thymus DNA [12]) | KSV (Calf thymus DNA [13]) | Activity (Calf thymus DNA [14])
Fc1ccc(C(Cn2c[n+](Cc3ccc(Cl)c(Cl)c3)cn2)OCc2ccc(Cl)c(Cl)c2)c(F)c1.[Cl-] (stereo unspecified) | 32 µg/mL | 16 µg/mL | 64 µg/mL | 64 µg/mL | 32 µg/mL | – | – | – | – | – | – | – | – | – | – | –
Fc1ccc(C(Cn2c[n+](Cc3ccc(Cl)cc3Cl)cn2)OCc2ccc(Cl)cc2Cl)c(F)c1.[Cl-] (stereo unspecified) | 8 µg/mL | 64 µg/mL | 32 µg/mL | 32 µg/mL | 16 µg/mL | – | – | – | – | – | – | – | – | – | – | –
Fc1ccc(COC(Cn2cncn2)c2ccc(F)cc2F)c(F)c1 (stereo unspecified) | 4 µg/mL (≈ 11.4 µM) | 4 µg/mL (≈ 11.4 µM) | 8 µg/mL (≈ 22.8 µM) | 16 µg/mL (≈ 45.5 µM) | 4 µg/mL (≈ 11.4 µM) | 16 | 16 | – | – | – | – | – | – | – | – | –
Fc1ccc(C(Cn2cncn2)OCc2ccc(Cl)cc2)c(F)c1 (stereo unspecified) | 4 µg/mL (≈ 11.4 µM) | 16 µg/mL (≈ 45.7 µM) | 16 µg/mL (≈ 45.7 µM) | 8 µg/mL (≈ 22.9 µM) | 8 µg/mL (≈ 22.9 µM) | – | – | – | – | – | – | – | – | – | – | –
CCCCCCCCOC(Cn1cncn1)c1ccc(F)cc1F (stereo unspecified) | 16 µg/mL (≈ 47.4 µM) | 16 µg/mL (≈ 47.4 µM) | 16 µg/mL (≈ 47.4 µM) | 128 µg/mL (≈ 379 µM) | 4 µg/mL (≈ 11.9 µM) | – | – | – | – | – | – | – | – | – | – | –
OC(Cn1cncn1)(Cn1cncn1)c1ccc(F)cc1F [FLUCONAZOLE] | 8 µg/mL (≈ 26.1 µM) | 16 µg/mL (≈ 52.2 µM) | 4 µg/mL (≈ 13.1 µM) | 256 µg/mL (≈ 836 µM) | 1 µg/mL (≈ 3.27 µM) | – | – | – | – | – | – | – | – | – | – | –
O=[N+]([O-])c1ccc(COC(Cn2c[n+](Cc3ccc([N+](=O)[O-])cc3)cn2)c2ccc(F)cc2F)cc1.[Cl-] (stereo unspecified) | 32 µg/mL | 64 µg/mL | 16 µg/mL | 16 µg/mL | 8 µg/mL | – | – | – | – | – | – | – | – | – | – | –
CCCCOC(Cn1cncn1)c1ccc(F)cc1F (stereo unspecified) | 8 µg/mL (≈ 28.4 µM) | 128 µg/mL (≈ 455 µM) | 64 µg/mL (≈ 228 µM) | 128 µg/mL (≈ 455 µM) | 64 µg/mL (≈ 228 µM) | – | – | 2 | – | – | – | – | – | – | – | –
CCCOC(Cn1cncn1)c1ccc(F)cc1F (stereo unspecified) | 32 µg/mL (≈ 120 µM) | 64 µg/mL (≈ 239 µM) | 1 µg/mL (≈ 3.74 µM) | 128 µg/mL (≈ 479 µM) | 4 µg/mL (≈ 15 µM) | – | – | – | 8 | – | – | – | – | – | – | –
Clc1ccc(COC(Cn2ccnc2)c2ccc(Cl)cc2Cl)c(Cl)c1 (stereo unspecified) [MICONAZOLE] | 16 µg/mL (≈ 38.4 µM) | 32 µg/mL (≈ 76.9 µM) | 8 µg/mL (≈ 19.2 µM) | 256 µg/mL (≈ 615 µM) | 4 µg/mL (≈ 9.61 µM) | – | – | – | – | – | – | – | – | – | – | –
CCCCCCOC(Cn1cncn1)c1ccc(F)cc1F (stereo unspecified) | 16 µg/mL (≈ 51.7 µM) | 32 µg/mL (≈ 103 µM) | 32 µg/mL (≈ 103 µM) | 32 µg/mL (≈ 103 µM) | 64 µg/mL (≈ 207 µM) | – | – | – | – | – | – | – | – | – | – | –
Fc1ccc(COC(Cn2c[n+](Cc3ccc(F)cc3F)cn2)c2ccc(F)cc2F)c(F)c1.[Cl-] (stereo unspecified) | > 256 µg/mL | 128 µg/mL | > 256 µg/mL | > 256 µg/mL | > 256 µg/mL | – | – | – | – | – | – | – | – | – | – | –
Cc1cc(=O)oc2cc(OCCOC(Cn3cncn3)c3ccc(F)cc3F)ccc12 (stereo unspecified) | 256 µg/mL (≈ 599 µM) | 128 µg/mL (≈ 299 µM) | 256 µg/mL (≈ 599 µM) | 256 µg/mL (≈ 599 µM) | 128 µg/mL (≈ 299 µM) | – | – | – | – | – | – | – | – | – | – | –
OC(Cn1cncn1)c1ccc(F)cc1F (stereo unspecified) | 256 µg/mL (≈ 1140 µM) | > 256 µg/mL | 256 µg/mL (≈ 1140 µM) | > 256 µg/mL | 128 µg/mL (≈ 568 µM) | – | – | – | – | – | – | – | – | – | – | –
Fc1ccc(C(Cn2cncn2)OCc2ccc(Cl)cc2Cl)c(F)c1 (stereo unspecified) | 4 µg/mL (≈ 10.4 µM) | 8 µg/mL (≈ 20.8 µM) | 16 µg/mL (≈ 41.6 µM) | 16 µg/mL (≈ 41.6 µM) | 8 µg/mL (≈ 20.8 µM) | 16 | 16 | – | – | – | – | – | – | – | – | –
Fc1ccc(C(Cn2cncn2)OCc2ccc(Cl)c(Cl)c2)c(F)c1 (stereo unspecified) | 1 µg/mL (≈ 2.6 µM) | 0.5 µg/mL (≈ 1.3 µM) | 4 µg/mL (≈ 10.4 µM) | 8 µg/mL (≈ 20.8 µM) | 1 µg/mL (≈ 2.6 µM) | 32 | 32 | – | – | 64 | Dose-dependent effect | Dose-dependent effect | 1.04 ×10⁴ L/mol | Active | 10.7 L/mol | –
Fc1ccc(C(Cn2cncn2)OCCCCOC(Cn2cncn2)c2ccc(F)cc2F)c(F)c1 (stereo unspecified) | 128 µg/mL (≈ 254 µM) | 64 µg/mL (≈ 127 µM) | 128 µg/mL (≈ 254 µM) | 64 µg/mL (≈ 127 µM) | 128 µg/mL (≈ 254 µM) | – | – | – | – | – | – | – | – | – | – | –
Fc1ccc(C(Cn2cncn2)OCc2ccccc2F)c(F)c1 (stereo unspecified) | 4 µg/mL (≈ 12 µM) | 16 µg/mL (≈ 48 µM) | 2 µg/mL (≈ 6 µM) | 32 µg/mL (≈ 96 µM) | 0.5 µg/mL (≈ 1.5 µM) | 8 | 8 | – | – | – | – | – | – | – | – | –
CCCCCCCCCCCCOC(Cn1cncn1)c1ccc(F)cc1F (stereo unspecified) | > 256 µg/mL | 8 µg/mL (≈ 20.3 µM) | > 256 µg/mL | 128 µg/mL (≈ 325 µM) | > 256 µg/mL | – | – | – | – | 4 | – | – | – | – | – | –
Fc1ccc(C(Cn2cncn2)OCc2ccccc2Cl)c(F)c1 (stereo unspecified) | 8 µg/mL (≈ 22.9 µM) | 16 µg/mL (≈ 45.7 µM) | 8 µg/mL (≈ 22.9 µM) | 16 µg/mL (≈ 45.7 µM) | 8 µg/mL (≈ 22.9 µM) | – | – | – | – | – | – | – | – | – | – | –
Cc1cc(=O)oc2cc(OCCCCOC(Cn3cncn3)c3ccc(F)cc3F)ccc12 (stereo unspecified) | 16 µg/mL (≈ 35.1 µM) | 4 µg/mL (≈ 8.78 µM) | 2 µg/mL (≈ 4.39 µM) | 32 µg/mL (≈ 70.3 µM) | 4 µg/mL (≈ 8.78 µM) | – | – | – | – | – | – | – | – | – | – | –
Fc1ccc(C(Cn2cncn2)OCc2cccc(Cl)c2)c(F)c1 (stereo unspecified) | 8 µg/mL (≈ 22.9 µM) | 16 µg/mL (≈ 45.7 µM) | 16 µg/mL (≈ 45.7 µM) | 32 µg/mL (≈ 91.5 µM) | 16 µg/mL (≈ 45.7 µM) | – | – | – | – | – | – | – | – | – | – | –
Fc1ccc(C(Cn2cncn2)OCCCCCCOC(Cn2cncn2)c2ccc(F)cc2F)c(F)c1 (stereo unspecified) | > 256 µg/mL | 128 µg/mL (≈ 240 µM) | 256 µg/mL (≈ 481 µM) | 256 µg/mL (≈ 481 µM) | 256 µg/mL (≈ 481 µM) | – | – | – | – | – | – | – | – | – | – | –
Fc1ccc(C(Cn2cncn2)OCCOC(Cn2cncn2)c2ccc(F)cc2F)c(F)c1 (stereo unspecified) | 8 µg/mL (≈ 16.8 µM) | 8 µg/mL (≈ 16.8 µM) | 256 µg/mL (≈ 537 µM) | 256 µg/mL (≈ 537 µM) | 64 µg/mL (≈ 134 µM) | – | – | – | – | – | – | – | – | – | – | –
Fc1ccc(C(Cn2c[n+](Cc3ccccc3F)cn2)OCc2ccccc2F)c(F)c1.[Cl-] (stereo unspecified) | 32 µg/mL | 32 µg/mL | 8 µg/mL | 64 µg/mL | 32 µg/mL | – | – | – | – | – | – | – | – | – | – | –
O=[N+]([O-])c1ccc(COC(Cn2cncn2)c2ccc(F)cc2F)cc1 (stereo unspecified) | > 256 µg/mL | > 256 µg/mL | > 256 µg/mL | > 256 µg/mL | > 256 µg/mL | – | – | – | – | – | – | – | – | – | – | –
Cc1cc(=O)oc2cc(OCCCCCCOC(Cn3cncn3)c3ccc(F)cc3F)ccc12 (stereo unspecified) | 16 µg/mL (≈ 33.1 µM) | 16 µg/mL (≈ 33.1 µM) | 1 µg/mL (≈ 2.07 µM) | 16 µg/mL (≈ 33.1 µM) | 2 µg/mL (≈ 4.14 µM) | – | – | – | – | – | Dose-dependent effect | Dose-dependent effect | 5.06 ×10⁴ L/mol | – | – | Active
